Results as given in ChEMBL document CHEMBL3593177, “Benzimidazole derivatives as potential dual inhibitors for PARP-1 and DHODH” (Bioorg Med Chem, 2015).

Key:
[1] = molecular target: T1, Dihydroorotate dehydrogenase (quinone), mitochondrial (Homo sapiens, UniProt Q02127); experiment: Inhibition of DHODH (unknown origin) using L-DHO, DUQ, DCIP as substrate at 10 uM preincubated for 30 mins followed by substrate addition measured after 20 mins by multilabel plate reader analysis relative to control
T1 sequence (Q02127 whole entry): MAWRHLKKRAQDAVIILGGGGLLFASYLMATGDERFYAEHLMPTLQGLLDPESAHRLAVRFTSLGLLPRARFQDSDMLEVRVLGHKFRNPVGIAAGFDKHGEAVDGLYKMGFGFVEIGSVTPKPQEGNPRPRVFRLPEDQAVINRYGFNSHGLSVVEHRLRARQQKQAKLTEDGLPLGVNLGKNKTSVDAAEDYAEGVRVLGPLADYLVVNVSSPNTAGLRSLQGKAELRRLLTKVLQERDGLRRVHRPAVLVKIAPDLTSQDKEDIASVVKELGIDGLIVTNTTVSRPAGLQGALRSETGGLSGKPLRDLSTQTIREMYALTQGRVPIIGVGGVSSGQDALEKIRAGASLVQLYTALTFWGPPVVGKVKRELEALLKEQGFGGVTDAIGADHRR
Summary of the method: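 Single-concentration screen at 10 µM. DHODH (25 ng) was preincubated with compound for 30 min at room temperature in 50 mM Tris-HCl, 150 mM KCl, 0.8% Triton, pH 8.0, with 1% DMSO final. The reaction was started with a substrate mix of 20 mM L-DHO, 2 mM DUQ and 2 mM DCIP (added-mix concentrations). DCIP reduction was followed as the drop in A610, read from 20 min, every 10 min for 1 h.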

[2] = molecular target: Poly [ADP-ribose] polymerase 1 (Homo sapiens, UniProt P09874); experiment: Inhibition of PARP-1 (unknown origin) assessed as incorporation of biotinylated poly (ADP-ribose) onto histone protein after 60 mins by TACS-Sapphire substarte-based colorimetric analysis
Sequence of Poly [ADP-ribose] polymerase 1 (P09874 whole entry): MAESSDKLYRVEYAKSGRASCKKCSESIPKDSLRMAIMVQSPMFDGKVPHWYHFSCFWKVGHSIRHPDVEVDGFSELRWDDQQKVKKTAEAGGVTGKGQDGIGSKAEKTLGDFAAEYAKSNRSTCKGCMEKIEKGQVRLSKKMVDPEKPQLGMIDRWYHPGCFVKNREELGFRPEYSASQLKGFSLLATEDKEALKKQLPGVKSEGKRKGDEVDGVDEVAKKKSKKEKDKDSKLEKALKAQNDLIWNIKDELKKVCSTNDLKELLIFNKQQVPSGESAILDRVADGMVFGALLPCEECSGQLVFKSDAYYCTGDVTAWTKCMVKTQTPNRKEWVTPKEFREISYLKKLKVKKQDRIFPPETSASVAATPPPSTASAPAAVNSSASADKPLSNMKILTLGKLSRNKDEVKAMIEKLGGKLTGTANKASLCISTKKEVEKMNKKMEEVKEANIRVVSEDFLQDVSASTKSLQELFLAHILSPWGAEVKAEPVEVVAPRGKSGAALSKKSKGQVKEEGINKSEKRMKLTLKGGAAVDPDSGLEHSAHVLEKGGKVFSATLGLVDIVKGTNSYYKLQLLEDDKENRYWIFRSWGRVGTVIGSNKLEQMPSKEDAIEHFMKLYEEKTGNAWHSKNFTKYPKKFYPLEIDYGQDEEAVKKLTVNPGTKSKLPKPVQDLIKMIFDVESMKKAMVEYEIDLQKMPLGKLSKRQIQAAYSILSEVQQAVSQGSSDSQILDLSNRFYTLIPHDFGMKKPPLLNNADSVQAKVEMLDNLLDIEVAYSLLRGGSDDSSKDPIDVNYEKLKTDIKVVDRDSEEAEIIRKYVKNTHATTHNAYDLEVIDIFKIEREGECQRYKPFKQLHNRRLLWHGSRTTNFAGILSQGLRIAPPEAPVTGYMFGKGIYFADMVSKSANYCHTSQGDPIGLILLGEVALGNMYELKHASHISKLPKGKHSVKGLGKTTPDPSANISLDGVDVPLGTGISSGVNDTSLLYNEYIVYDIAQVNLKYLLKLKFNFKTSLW

[3] = molecular target: T1, Dihydroorotate dehydrogenase (quinone), mitochondrial; experiment: Inhibition of DHODH (unknown origin) using L-DHO, DUQ, DCIP as substrate preincubated for 30 mins followed by substrate addition measured after 20 mins by multilabel plate reader analysis
[4] = molecular target: T1, Dihydroorotate dehydrogenase (quinone), mitochondrial; experiment: Inhibition of DHODH (unknown origin) using L-DHO, DUQ, DCIP as substrate at 1 uM preincubated for 30 mins followed by substrate addition measured after 20 mins by multilabel plate reader analysis relative to control
[5] = molecular target: T1, Dihydroorotate dehydrogenase (quinone), mitochondrial; experiment: Inhibition of human DHODH using L-DHO, DUQ, DCIP as substrate preincubated for 30 mins followed by substrate addition measured after 20 mins

Row | inhibition [1] | IC50 [2] | SMILES | further results
1 | < 15% | – | COc1ccc(-c2nc3c(C(N)=O)cc(C)cc3[nH]2)cc1 | –
2 | – | 84 nM | NC(=O)c1cc(F)cc2[nH]c(-c3ccc(-c4ccc(NC(=O)C5CC5)cc4F)cc3F)nc12 | –
3 | < 15% | 1720 nM | CCC(=O)Nc1ccc(-c2ccc(-c3nc4c(C(N)=O)cc(F)cc4[nH]3)cc2)cc1 | –
4 | – | – | CC(=O)Nc1ccc(-c2ccc(-c3nc4c(C(=O)O)cc(C)cc4[nH]3)cc2)cc1 | IC50 [3]: 210 nM
5 | – | 29 nM | NC(=O)c1cccc2[nH]c(-c3ccc(-c4cncc(C(=O)N5CCCC5)c4)cc3)nc12 | –
6 | – | – | CC(=O)Nc1cccc(COc2ccc(-c3ccc(-c4nc5c(C(=O)O)cc(C)cc5[nH]4)cc3)cc2)c1 | IC50 [3]: 28 nM
7 | – | 140 nM | CC(=O)Nc1ccccc1-c1ccc(-c2nc3c(C(N)=O)cccc3[nH]2)cc1 | –
8 | – | – | CC(=O)Nc1cccc(-c2ccc(-c3nc4c(C(=O)O)cc(C)cc4[nH]3)cc2)c1 | IC50 [3]: 1380 nM
9 | – | 720 nM | NC(=O)c1cccc2[nH]c(-c3ccc(-c4ccc(OCCN5CCCCC5)cc4)cc3)nc12 | –
10 | < 15% | 2280 nM | NC(=O)c1cccc2[nH]c(-c3ccc(-c4ccc(OCCCN5CCCCC5)cc4)cc3)nc12 | –
11 | < 15% | – | Cc1cc(C(N)=O)c2nc(-c3ccc(C#N)cc3)[nH]c2c1 | –
12 | – | 10600 nM | CC(=O)Nc1ccccc1COc1ccc(-c2ccc(-c3nc4c(C(=O)O)cc(C)cc4[nH]3)cc2)cc1 | IC50 [3]: 300 nM
13 | < 15% | – | COc1ccc(-c2nc3c(C(N)=O)cccc3[nH]2)cc1 | –
14 | – | 460 nM | CC(=O)Nc1cccc(-c2ccc(-c3nc4c(C(N)=O)cccc4[nH]3)cc2)c1 | inhibition [4]: 45%
15 | – | – | O=C(O)c1cccc2[nH]c(-c3ccc(-c4ccccc4)cc3)nc12 | IC50 [5]: 750 nM
16 | – | 32 nM | NC(=O)c1cccc2[nH]c(-c3ccc(-c4ccc(N)nc4)cc3)nc12 | –
17 | < 15% | – | NC(=O)c1cccc2[nH]c(-c3ccc(C(F)(F)F)cc3)nc12 | –
18 | – | 710 nM | NC(=O)c1cccc2[nH]c(-c3ccc(-c4ccccc4)cc3)nc12 | IC50 [3]: 9800 nM
19 | < 15% | – | Cc1cc(C(N)=O)c2nc(-c3ccc(-c4ccc(C(=O)N5CCCC5)cc4)cc3)[nH]c2c1 | –
20 | – | – | CC(=O)Nc1ccc(COc2ccc(-c3ccc(-c4nc5c(C(=O)O)cc(C)cc5[nH]4)cc3)cc2)cc1 | IC50 [3]: 13 nM
21 | – | – | Cc1cc(C(N)=O)c2nc(-c3ccc(-c4ccccc4)cc3)[nH]c2c1 | IC50 [3]: 7800 nM
22 | < 15% | – | Cc1cc(C(N)=O)c2nc(-c3ccc(C(F)(F)F)cc3)[nH]c2c1 | –
23 | – | 61 nM | NC(=O)c1cccc2[nH]c(-c3ccc(-c4cncc(CN5CCCC5)c4)cc3)nc12 | –
24 | – | 1280 nM | NC(=O)c1cc(F)cc2[nH]c(-c3ccc(-c4cccc(NC(=O)C5CC5)c4)cc3F)nc12 | –
25 | – | 49 nM | CC(=O)Nc1ccc(-c2ccc(-c3nc4c(C(N)=O)cccc4[nH]3)cc2)cn1 | –
26 | < 15% | 5960 nM | COc1cc(-c2ccc(-c3nc4c(C(N)=O)cc(F)cc4[nH]3)cc2)ccc1NC(=O)C1CC1 | –
27 | – | 980 nM | COc1cc(-c2ccc(-c3nc4c(C(N)=O)cc(F)cc4[nH]3)c(F)c2)ccc1NC(=O)C1CC1 | –
28 | < 15% | 12 nM | NC(=O)c1cccc2[nH]c(-c3ccc(-c4ccc(C(=O)N5CCCC5)nc4)cc3)nc12 | –
29 | – | 310 nM | NC(=O)c1cccc2[nH]c(-c3ccc(-c4ccc(C(=O)N5CCCC5)cc4)cc3)nc12 | –
